Reference: ChEMBL document CHEMBL4477209, “Indole-2-carboxamide-based MmpL3 Inhibitors Show Exceptional Antitubercular Activity in an Animal Model of Tuberculosis Infection” (J Med Chem, 2016)
Converted amounts (≈) assume the structure as drawn. The source made the active and inactive calls. The calls are words filed in the database; no cut-off is given here.

Columns and labels:
[1] = tested on: Mycobacterium tuberculosis H37Rv; assay: Inhibition of MmpL3 in clinical isolates of drug sensitive Mycobacterium tuberculosis H37Rv after 7 to 14 days by alamar blue assay
[2] = Oral bioavailability in BALB/c mouse at 100 mg/kg administered as single dose for 30 to 120 mins followed by Mycobacterium tuberculosis H37Rv addition to compound treated serum incubated for 7 days by alamar blue reagent based serum inhibition titration assay; assay type: ADME, organism-based; conditions: in vivo
Outline: (§1)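 Six-week-old female BALB/c mice (20 g) given one oral dose as suspension in 0.5% CMC in water; isoniazid 10 mg/kg as positive control, vehicle as negative. Serum collected at 30, 60 and 120 min, pooled from three mice per time point, 2-fold serially diluted. 10^4 CFU H37Rv added per well, 7 days at 37 °C. alamarBlue added for 16−18 h, fluorescence read at Ex544/Em590 and plotted against serum titration.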

[3] = tested on: Mycobacterium tuberculosis; assay: Antimycobacterial activity against Mycobacterium tuberculosis H37Rv grown on serum of 100 mg/kg, po treated BALB/c mouse for 30 to 120 mins assessed as reduction in bacterial growth followed by bacterial addition incubated for 7 days by alamar blue reagent based serum inhibition titration assay; assay type: functional, organism-based; outline: as §1
[4] = AUMClast in BALB/c mouse plasma at 100 mg/kg administered via oral gavage after 0.25 to 24 hrs by LC-MS analysis; assay type: ADME, organism-based; conditions: in vivo
Outline: (§2)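 Female BALB/c mice (20 g), single oral gavage dose of 100 mg/kg. Cardiac blood and lungs taken at 0, 0.25, 0.5, 1, 2, 4, 8 and 24 h (n = 3 per time point). Plasma separated by centrifugation; lungs bead-beaten in water and supernatant recovered. Drug quantified by LC-MS/MS against an indole-2-carboxamide internal standard. Parameters derived by noncompartmental analysis.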

[5] = AUMClast in BALB/c mouse lung at 100 mg/kg administered via oral gavage after 0.25 to 24 hrs by LC-MS analysis; assay type: ADME, organism-based; conditions: in vivo; outline: as §2
[6] = tested on: Mycobacterium tuberculosis; assay: Antimycobacterial activity against Mycobacterium tuberculosis H37Rv infected in BALB/c mouse model assessed as reduction in CFU counts in lung at 200 mg/kg administered daily via oral gavage for 5 days per week measured after 28 days post dosage relative to control; assay type: functional
Outline: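 Bactericidal-dose model in aerosol-infected BALB/c mice given 25, 50, 100 or 200 mg/kg orally in 0.5% carboxymethylcellulose in water for 4 weeks. Lung CFU compared with the count at treatment initiation; survival also recorded.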

[7] = Mean residence time (last) in BALB/c mouse plasma at 100 mg/kg administered via oral gavage by LC-MS analysis; assay type: ADME, organism-based; outline: as §2
[8] = Tmax in BALB/c mouse plasma at 100 mg/kg administered via oral gavage after 0.25 to 24 hrs by LC-MS analysis; assay type: ADME, organism-based
Outline: (§3)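 Female BALB/c mice (20 g) got a single 100 mg/kg oral gavage dose. Three animals were sacrificed per time point at 0, 0.25, 0.5, 1, 2, 4, 8 and 24 h. Cardiac blood was spun at 12 000g, 4 °C for plasma. Lungs were bead-beaten in water and the supernatant taken. Both matrices were quantified by LC-MS/MS with an indole-2-carboxamide internal standard. Parameters came from noncompartmental analysis.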

[9] = Tmax in BALB/c mouse lung at 100 mg/kg administered via oral gavage after 0.25 to 24 hrs by LC-MS analysis; assay type: ADME, organism-based; outline: as §3
[10] = tested on: Mycobacterium tuberculosis; assay: Antimycobacterial activity against Mycobacterium tuberculosis H37Rv infected in BALB/c mouse model assessed as protection against mouse mortality at 12.5 to 100 mg/kg administered daily via oral gavage for 5 days per week measured after 14 to 28 days post dosage; assay type: functional, organism-based
[11] = AUClast in BALB/c mouse lung at 100 mg/kg administered via oral gavage after 0.25 to 24 hrs by LC-MS analysis; assay type: ADME, organism-based; conditions: in vivo; outline: as §2
[12] = tested on: Mycobacterium tuberculosis; assay: Antimycobacterial activity against Mycobacterium tuberculosis H37Rv infected in BALB/c mouse model assessed as reduction in CFU counts in lung at 100 mg/kg administered daily via oral gavage for 5 days per week measured after 14 days post dosage relative to control; assay type: functional
Outline: (§4)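 Female BALB/c mice, 4-6 weeks old, aerosol-infected with H37Rv (about 10^3 CFU); five mice taken on day 1 for lung implantation CFU. From day 1, 12.5, 25, 50 or 100 mg/kg in 0.5% carboxymethylcellulose by daily oral gavage, 5 days/week. Ethambutol 100 mg/kg as positive control, untreated infected mice as negative, 5 mice per group. Lung homogenates plated on 7H11 selective agar on days 14 and 28.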

[13] = Mean residence time (last) in BALB/c mouse lung at 100 mg/kg administered via oral gavage by LC-MS analysis; assay type: ADME, organism-based; outline: as §2
[14] = AUClast in BALB/c mouse plasma at 100 mg/kg administered via oral gavage after 0.25 to 24 hrs by LC-MS analysis; assay type: ADME, organism-based; design: dose 100 mg/kg, time 0.25-24 hr, route oral; outline: as §2
[15] = Cmax in BALB/c mouse plasma at 100 mg/kg administered via oral gavage after 0.25 to 24 hrs by LC-MS analysis; assay type: ADME, organism-based; design: dose 100 mg/kg, route oral; outline: as §2
[16] = Cmax in BALB/c mouse lung at 100 mg/kg administered via oral gavage after 0.25 to 24 hrs by LC-MS analysis; assay type: ADME, organism-based; design: dose 100 mg/kg, route oral; outline: as §2
[17] = tested on: Mycobacterium tuberculosis; assay: Antimycobacterial activity against Mycobacterium tuberculosis H37Rv infected in BALB/c mouse model assessed as reduction in CFU counts in lung at 100 mg/kg administered daily via oral gavage for 5 days per week measured after 28 days post dosage relative to control; assay type: functional; outline: as §4

Structure (SMILES) | MIC90 [1] [µM] | further results
Nc1cccc2[nH]c(C(=O)NC3CCCCCCC3)cc12 | 20 (≈ 5.71 µg/mL) | 
C[C@@H](NC(=O)c1cc2c(F)cc(F)cc2[nH]1)C1CCCCC1 | 13 (≈ 3.98 µg/mL) | 
O=C(NC12CC3CC(CC(C3)C1)C2)c1cc2c(Cl)cc(Cl)cc2[nH]1 | 0.011 (≈ 0.004 µg/mL) | Drug uptake [2]: Not Active; Activity [3]: inactive
Nc1ccc2[nH]c(C(=O)NC3CCCCCCC3)cc2c1 | 80 (≈ 22.8 µg/mL) | 
O=C(NC1Cc2ccccc2C1)c1cc2c(F)cc(F)cc2[nH]1 | 102 (≈ 31.9 µg/mL) | 
Cc1cccc2[nH]c(C(=O)NC3CCCCCCC3)cc12 | 0.11 (≈ 0.0313 µg/mL) | 
CC(C)=CCC/C(C)=C/CNC(=O)c1cc2c(Cl)cc(Cl)cc2[nH]1 | 11 (≈ 4.02 µg/mL) | 
O=C(Nc1nc2ccc(OC(F)(F)F)cc2s1)C1CCCCCC1 | > 300 | 
C[C@@H]1[C@H]2C[C@@H](C[C@H]1NC(=O)c1cc3ccc(Br)cc3[nH]1)C2(C)C | 0.01 (≈ 0.00375 µg/mL) | 
Cc1ccc2[nH]c(C(=O)NC3CCCCCCC3)cc2c1 | 0.88 (≈ 0.25 µg/mL) | 
Cc1cc(C)c2cc(CNC3CCCCCCC3)[nH]c2c1 | 0.31 (≈ 0.0882 µg/mL) | 
O=C(NC1CCC2(CCCCC2)CC1)c1cc2c(Cl)cc(Cl)cc2[nH]1 | 0.005 (≈ 0.0019 µg/mL) | Drug uptake [2]: Not Active; Activity [3]: inactive
CC1(C)CCC(NC(=O)c2cc3c(Cl)cc(Cl)cc3[nH]2)CC1 |  | AUMClast [4]: 36.4 hr.hr.ug/ml; AUMClast [5]: 150 hr2.ug/g; Activity [6]: inactive; MRT last [7]: 6.47 h; Tmax [8]: 2 h; Tmax [9]: 2 h; Activity [10]: Active; AUClast [11]: 18.1 µg·h/g; Drug uptake [2]: Active; Activity [12]: 0.45 log10CFU; MRT last [13]: 8.3 h; AUC(0-t) [14]: 5620 ng·h/mL; Activity [3]: Active; Cmax [15]: 670 ng/mL; Cmax [16]: 1300 ng/g; Activity [17]: 1.08 log10CFU
COc1cc(OC)c2cc(C(=O)NC3CCCCCCC3)[nH]c2c1 | 0.19 (≈ 0.0628 µg/mL) | 
O=C(N[C@@H]1C[C@H]2CC[C@@H]1C2)c1cc2c(Cl)cc(Cl)cc2[nH]1 (relative stereo) | 0.39 (≈ 0.126 µg/mL) | 
Cc1cccc2cc(C(=O)NC3CCCCCC3)[nH]c12 | 30 (≈ 8.11 µg/mL) | 
CC1(C)[C@@H]2CC[C@@H](CNC(=O)c3cc4c(Cl)cc(Cl)cc4[nH]3)[C@H]1C2 | 175 (≈ 63.9 µg/mL) | 
COc1cc(OC)c2cc(C(=O)NC3CCCCCC3)[nH]c2c1 | 3.2 (≈ 1.01 µg/mL) | 
C[C@@H]1[C@@H](NC(=O)c2cc3c(Cl)cc(Cl)cc3[nH]2)C[C@H]2C[C@@H]1C2(C)C | 0.086 (≈ 0.0314 µg/mL) | 
O=C(NC1Cc2ccccc2C1)c1cc2c(Cl)cc(Cl)cc2[nH]1 | 0.72 (≈ 0.249 µg/mL) | 
Cc1ccc2[nH]c(C(=O)NC3CCCCCC3)cc2c1 | 7.4 (≈ 2 µg/mL) | 
